In ChEMBL document CHEMBL2396637, “Antagonism of L-type Ca2+ channels CaV1.3 and CaV1.2 by 1,4-dihydropyrimidines and 4H-pyrans as dihydropyridine mimics” (Bioorg Med Chem, 2013):
The source made the active and inactive calls. The calls are words filed in the database; no cut-off is given here.

Experiments:
[1] = target: T1, Voltage-dependent L-type calcium channel subunit alpha-1C (Oryctolagus cuniculus, UniProt P15381); test: Antagonist activity at rabbit voltage-dependent L-type calcium channel Cav1.2alpha-1C expressed in HEK293 cells by FLIPR assay; type: cell-based
Procedure, shortened: (§1)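 HEK293 lines stably expressing rat CaV1.3α1D or rabbit CaV1.2α1C, with rat CaVβ3 and rat CaVα2δ-1 cDNAs used in construction. Calcium influx was read by Fluo-8 fluorescence on a FLIPR Tetra. […] The selectivity ratio is CaV1.3 IC50 over CaV1.2 IC50.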

[2] = target: Voltage-dependent L-type calcium channel subunit alpha-1D (Rattus norvegicus, UniProt P27732); test: Antagonist activity at rat voltage-dependent L-type calcium channel Cav1.3alpha-1D expressed in HEK293 cells by FLIPR assay; type: cell-based; procedure, shortened: as §1
[3] = Selectivity ratio of IC50 for rabbit voltage-dependent L-type calcium channel Cav1.2alpha-1C to IC50 for rat voltage-dependent L-type calcium channel Cav1.3alpha-1D
[4] = target: T1, Voltage-dependent L-type calcium channel subunit alpha-1C; test: Antagonist activity at rabbit voltage-dependent L-type calcium channel Cav1.2alpha-1C expressed in HEK293 cells assessed as inhibition of peak barium current at 1 to 10 uM by whole-cell patch-clamp electrophysiology technique; type: cell-based
Procedure, shortened: (§2)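 Stably transfected HEK293 cells were held on poly-D-lysine coverslips for 24–48 h at 37 °C, then whole-cell voltage-clamped. External solution (mM): 140 NaCl, 1 MgCl2, 10 BaCl2, 10 HEPES, 10 dextrose, 10 sucrose, 20 CsCl, pH 7.4. Ba2+ currents were evoked by a 100 ms step from −80 to 0 mV. Compound was perfused at 1 or 10 µM from a DMSO stock. Percent inhibition of peak current or of end current (last 50 ms) was taken, n = 5, as the median.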

[5] = target: Voltage-dependent L-type calcium channel subunit alpha-1D (Rattus norvegicus) (UniProt P27732); test: Antagonist activity at rat voltage-dependent L-type calcium channel Cav1.3alpha-1D expressed in HEK293 cells assessed as inhibition of peak barium current at 1 to 10 uM by whole-cell patch-clamp electrophysiology technique; type: cell-based; procedure, shortened: as §2
[6] = target: T1, Voltage-dependent L-type calcium channel subunit alpha-1C; test: Antagonist activity at rabbit voltage-dependent L-type calcium channel Cav1.2alpha-1C expressed in HEK293 cells assessed as inhibition of end barium current at 1 to 10 uM by whole-cell patch-clamp electrophysiology technique; type: cell-based; procedure, shortened: as §2
[7] = target: Voltage-dependent L-type calcium channel subunit alpha-1D (Rattus norvegicus) (UniProt P27732); test: Antagonist activity at rat voltage-dependent L-type calcium channel Cav1.3alpha-1D expressed in HEK293 cells assessed as inhibition of end barium current at 1 to 10 uM by whole-cell patch-clamp electrophysiology technique; type: cell-based; procedure, shortened: as §2
[8] = Selectivity ratio of IC50 for rat voltage-dependent L-type calcium channel Cav1.3alpha-1D to IC50 for rabbit voltage-dependent L-type calcium channel Cav1.2alpha-1C
Procedure, shortened: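 HEK293 lines stably expressing rat CaV1.3α1D or rabbit CaV1.2α1C, with rat CaVβ3 and rat CaVα2δ-1 cDNAs used in construction. Calcium influx was read by Fluo-8 fluorescence on a FLIPR Tetra. The selectivity ratio is CaV1.3 IC50 over CaV1.2 IC50.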

[9] = Selectivity ratio of inhibition for rat voltage-dependent L-type calcium channel Cav1.3alpha-1D to inhibition for rabbit voltage-dependent L-type calcium channel Cav1.2alpha-1C at 0.3 uM

Chain of Voltage-dependent L-type calcium channel subunit alpha-1D (P27732 whole entry): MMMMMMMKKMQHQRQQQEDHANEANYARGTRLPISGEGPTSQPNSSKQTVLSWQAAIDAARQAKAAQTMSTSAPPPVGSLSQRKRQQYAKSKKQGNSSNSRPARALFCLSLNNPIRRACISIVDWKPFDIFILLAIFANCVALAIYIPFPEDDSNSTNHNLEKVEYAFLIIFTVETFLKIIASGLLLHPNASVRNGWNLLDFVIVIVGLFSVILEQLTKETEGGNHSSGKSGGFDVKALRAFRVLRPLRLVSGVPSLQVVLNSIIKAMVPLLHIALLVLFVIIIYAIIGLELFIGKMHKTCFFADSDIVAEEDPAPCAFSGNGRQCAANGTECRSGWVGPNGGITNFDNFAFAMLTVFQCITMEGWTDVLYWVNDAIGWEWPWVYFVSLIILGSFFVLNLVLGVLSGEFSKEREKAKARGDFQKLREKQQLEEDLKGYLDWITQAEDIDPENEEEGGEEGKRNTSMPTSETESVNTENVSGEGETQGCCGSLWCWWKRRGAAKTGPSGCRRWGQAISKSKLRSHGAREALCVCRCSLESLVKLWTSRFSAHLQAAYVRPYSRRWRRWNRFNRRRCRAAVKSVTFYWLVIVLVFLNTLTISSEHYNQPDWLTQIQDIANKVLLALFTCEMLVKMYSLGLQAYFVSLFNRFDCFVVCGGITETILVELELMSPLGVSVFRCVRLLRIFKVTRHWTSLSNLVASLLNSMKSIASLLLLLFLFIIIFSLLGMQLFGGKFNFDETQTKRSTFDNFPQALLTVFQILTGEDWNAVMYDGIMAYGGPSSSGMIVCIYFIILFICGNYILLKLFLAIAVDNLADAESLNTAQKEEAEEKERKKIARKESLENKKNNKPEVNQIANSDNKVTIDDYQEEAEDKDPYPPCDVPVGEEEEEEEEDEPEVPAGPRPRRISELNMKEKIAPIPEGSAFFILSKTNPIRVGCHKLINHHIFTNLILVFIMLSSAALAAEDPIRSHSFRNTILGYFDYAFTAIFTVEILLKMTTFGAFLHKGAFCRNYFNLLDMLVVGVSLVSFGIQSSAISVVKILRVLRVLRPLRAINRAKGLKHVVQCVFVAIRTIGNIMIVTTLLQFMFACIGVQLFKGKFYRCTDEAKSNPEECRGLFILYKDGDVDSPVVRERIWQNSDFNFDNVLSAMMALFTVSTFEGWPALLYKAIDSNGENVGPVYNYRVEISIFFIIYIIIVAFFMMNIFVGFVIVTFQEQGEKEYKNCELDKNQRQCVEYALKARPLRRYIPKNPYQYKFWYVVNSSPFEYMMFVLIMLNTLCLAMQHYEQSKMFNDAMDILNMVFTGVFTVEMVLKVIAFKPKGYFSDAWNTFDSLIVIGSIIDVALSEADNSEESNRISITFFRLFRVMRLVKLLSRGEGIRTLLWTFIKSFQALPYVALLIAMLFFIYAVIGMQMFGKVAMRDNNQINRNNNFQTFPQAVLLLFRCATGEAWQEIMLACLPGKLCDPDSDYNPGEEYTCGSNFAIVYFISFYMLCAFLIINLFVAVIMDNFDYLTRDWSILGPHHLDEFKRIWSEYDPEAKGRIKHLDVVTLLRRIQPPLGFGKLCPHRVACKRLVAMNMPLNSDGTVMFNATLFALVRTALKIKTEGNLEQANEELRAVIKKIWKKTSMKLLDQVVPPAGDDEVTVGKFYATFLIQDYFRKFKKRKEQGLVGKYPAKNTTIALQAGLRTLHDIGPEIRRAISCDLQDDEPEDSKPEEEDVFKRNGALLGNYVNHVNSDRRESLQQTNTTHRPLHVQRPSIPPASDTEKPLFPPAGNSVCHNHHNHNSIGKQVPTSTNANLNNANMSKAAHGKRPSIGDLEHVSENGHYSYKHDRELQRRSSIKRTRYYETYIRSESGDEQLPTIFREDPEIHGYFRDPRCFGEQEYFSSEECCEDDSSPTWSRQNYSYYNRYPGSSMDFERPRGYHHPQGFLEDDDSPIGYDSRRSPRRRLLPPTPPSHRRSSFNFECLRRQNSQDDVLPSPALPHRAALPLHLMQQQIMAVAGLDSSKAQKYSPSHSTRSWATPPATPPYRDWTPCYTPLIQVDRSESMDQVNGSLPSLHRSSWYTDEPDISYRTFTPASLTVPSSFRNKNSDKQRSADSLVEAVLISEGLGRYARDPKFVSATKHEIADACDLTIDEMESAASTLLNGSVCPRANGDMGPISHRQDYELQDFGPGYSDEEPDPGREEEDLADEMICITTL
T1 sequence (P15381 whole entry): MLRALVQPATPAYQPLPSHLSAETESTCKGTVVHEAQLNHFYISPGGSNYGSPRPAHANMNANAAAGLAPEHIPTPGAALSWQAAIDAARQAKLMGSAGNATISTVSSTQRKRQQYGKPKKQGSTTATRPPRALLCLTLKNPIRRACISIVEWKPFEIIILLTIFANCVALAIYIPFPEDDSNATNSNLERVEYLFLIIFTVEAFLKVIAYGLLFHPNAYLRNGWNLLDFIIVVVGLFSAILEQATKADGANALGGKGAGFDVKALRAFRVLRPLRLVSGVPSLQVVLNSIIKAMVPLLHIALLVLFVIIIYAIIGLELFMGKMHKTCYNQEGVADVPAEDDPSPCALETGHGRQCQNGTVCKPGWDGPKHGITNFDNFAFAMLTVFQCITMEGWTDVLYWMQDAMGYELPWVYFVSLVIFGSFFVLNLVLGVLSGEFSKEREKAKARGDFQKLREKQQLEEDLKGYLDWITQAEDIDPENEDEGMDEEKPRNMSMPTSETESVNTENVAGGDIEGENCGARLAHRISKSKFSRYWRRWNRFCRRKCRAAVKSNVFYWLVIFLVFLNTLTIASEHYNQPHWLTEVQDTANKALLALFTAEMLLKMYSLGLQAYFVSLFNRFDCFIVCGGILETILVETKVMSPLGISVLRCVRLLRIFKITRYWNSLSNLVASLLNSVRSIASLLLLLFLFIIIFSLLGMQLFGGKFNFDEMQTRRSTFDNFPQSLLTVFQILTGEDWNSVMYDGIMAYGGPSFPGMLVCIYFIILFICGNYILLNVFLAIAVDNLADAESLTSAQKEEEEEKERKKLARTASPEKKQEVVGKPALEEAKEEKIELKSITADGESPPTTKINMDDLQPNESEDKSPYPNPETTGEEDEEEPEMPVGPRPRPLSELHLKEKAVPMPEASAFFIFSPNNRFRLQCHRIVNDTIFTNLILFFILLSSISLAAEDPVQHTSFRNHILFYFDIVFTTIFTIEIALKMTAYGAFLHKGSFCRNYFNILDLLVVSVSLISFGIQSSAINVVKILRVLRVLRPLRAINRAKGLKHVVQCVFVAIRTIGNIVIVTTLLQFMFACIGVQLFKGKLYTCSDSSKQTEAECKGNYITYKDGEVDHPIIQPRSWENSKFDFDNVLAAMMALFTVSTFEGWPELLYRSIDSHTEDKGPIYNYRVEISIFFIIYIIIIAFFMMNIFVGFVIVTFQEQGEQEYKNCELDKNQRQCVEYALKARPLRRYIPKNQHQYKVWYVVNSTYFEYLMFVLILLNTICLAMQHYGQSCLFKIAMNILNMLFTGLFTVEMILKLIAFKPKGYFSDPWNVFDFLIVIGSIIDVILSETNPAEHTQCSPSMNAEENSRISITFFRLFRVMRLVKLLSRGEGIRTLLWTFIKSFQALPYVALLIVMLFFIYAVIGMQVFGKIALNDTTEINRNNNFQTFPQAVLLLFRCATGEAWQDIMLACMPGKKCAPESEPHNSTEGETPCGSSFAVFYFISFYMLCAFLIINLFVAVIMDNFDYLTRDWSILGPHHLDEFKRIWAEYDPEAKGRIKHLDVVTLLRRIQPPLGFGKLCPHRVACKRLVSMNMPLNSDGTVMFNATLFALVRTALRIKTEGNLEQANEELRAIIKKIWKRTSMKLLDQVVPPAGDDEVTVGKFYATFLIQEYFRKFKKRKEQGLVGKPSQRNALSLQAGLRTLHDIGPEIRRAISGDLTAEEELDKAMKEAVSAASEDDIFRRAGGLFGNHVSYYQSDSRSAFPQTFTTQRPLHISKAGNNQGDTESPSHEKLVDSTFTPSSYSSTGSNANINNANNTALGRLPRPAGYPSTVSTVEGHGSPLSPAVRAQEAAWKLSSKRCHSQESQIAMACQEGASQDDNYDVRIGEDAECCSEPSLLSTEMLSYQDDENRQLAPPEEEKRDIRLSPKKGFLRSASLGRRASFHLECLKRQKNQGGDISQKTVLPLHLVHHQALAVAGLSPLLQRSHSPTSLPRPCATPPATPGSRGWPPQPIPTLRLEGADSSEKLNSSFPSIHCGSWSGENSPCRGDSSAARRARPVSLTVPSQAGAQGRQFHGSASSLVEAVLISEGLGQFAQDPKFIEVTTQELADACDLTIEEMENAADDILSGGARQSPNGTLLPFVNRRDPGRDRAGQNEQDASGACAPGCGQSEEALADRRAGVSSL
Chain of Voltage-dependent L-type calcium channel subunit alpha-1D (Rattus norvegicus) (P27732 whole entry): as the sequence (P27732 whole entry) above

SMILES: CNC1=NC(C)=C(C(=O)OC)C(c2cccc([N+](=O)[O-])c2)N1C(=O)OC(C)C (configuration not stated)
- IC50 [1]: 1.81 µM
- IC50 [2]: 4.22 µM
- Ratio IC50 [3]: 0.4

SMILES: CSC1=NC(c2cccc([N+](=O)[O-])c2)C(C(=O)OC(C)C)=C(C)N1 (configuration not stated)
- IC50 [1]: 0.42 µM
- IC50 [2]: 1.86 µM
- Ratio IC50 [3]: 0.2

SMILES: COC(=O)C1=C(C)N=C(SC)NC1c1cccc([N+](=O)[O-])c1 (configuration not stated)
- IC50 [1]: 3.29 µM
- IC50 [2]: 10.6 µM
- Ratio IC50 [3]: 0.3

SMILES: COC(=O)N1C(=O)NC(C)=C(C(=O)OC(C)C)[C@@H]1c1cccc([N+](=O)[O-])c1
- IC50 [1]: 21.7 µM
- IC50 [2]: 35.1 µM
- Ratio IC50 [3]: 0.6

SMILES: CC1=C(C(=O)OC(C)C)C(c2cccc([N+](=O)[O-])c2)NC(=O)N1 (configuration not stated)
- IC50 [1]: 58.1 µM
- IC50 [2]: 46.6 µM

SMILES: CC(C)OC(=O)C1=C(C(C)C)NC(=O)N(C(=O)OC(C)C)C1c1cccc([N+](=O)[O-])c1 (configuration not stated)
- IC50 [1]: 1.93 µM
- IC50 [2]: 4.31 µM
- Ratio IC50 [3]: 0.5

SMILES: CCOC(=O)C1=C(NC(C)=O)OC(C)=C(C(=O)OC)C1c1cccc([N+](=O)[O-])c1 (configuration not stated)
- IC50 [1]: 4.75 µM
- IC50 [2]: 10 µM
- Ratio IC50 [3]: 0.5

SMILES: COC(=O)C1=C(C)N=C(SC)N(C(=O)OC(C)C)C1c1cccc([N+](=O)[O-])c1 (configuration not stated)
- IC50 [1]: 16.1 µM
- IC50 [2]: 5.58 µM
- Ratio IC50 [3]: 3

SMILES: COC(=O)C1=C(C(C)C)NC(=O)N(C(=O)OC(C)C)C1c1cccc([N+](=O)[O-])c1 (configuration not stated)
- IC50 [1]: 10.4 µM
- IC50 [2]: 10.1 µM
- Ratio IC50 [3]: 1

SMILES: COC(=O)C1=C(C)OC(N)=C(C(=O)OC(C)C)C1c1cccc([N+](=O)[O-])c1 (configuration not stated)
- IC50 [1]: 0.41 µM
- IC50 [2]: 1.82 µM
- Ratio IC50 [3]: 0.2

SMILES: COC(=O)N1C(=S)NC(C)=C(C(=O)OC(C)C)[C@H]1c1cccc([N+](=O)[O-])c1
- IC50 [1]: 0.5 µM
- IC50 [2]: 0.56 µM
- Ratio IC50 [3]: 0.9

SMILES: COC(=O)C1=C(C)NC(=S)NC1c1cccc([N+](=O)[O-])c1 (configuration not stated)
- IC50 [1]: 55 µM
- IC50 [2]: > 100 µM

SMILES: CCOC(=O)C1=C(NC(=O)C(C)C)OC(C)=C(C(=O)OC)C1c1cccc([N+](=O)[O-])c1 (configuration not stated)
- IC50 [1]: 4.23 µM
- IC50 [2]: 9.95 µM
- Ratio IC50 [3]: 0.4

SMILES: CCOC(=O)N1C(=O)NC(C(C)C)=C(C(=O)OC)C1c1cccc([N+](=O)[O-])c1 (configuration not stated)
- IC50 [1]: 14.8 µM
- IC50 [2]: 24.5 µM
- Ratio IC50 [3]: 0.6

SMILES: COC(=O)C1=C(C)NC(=O)N(C(=O)OC(C)C)C1c1cccc([N+](=O)[O-])c1 (configuration not stated)
- IC50 [1]: 2.48 µM
- IC50 [2]: 4.6 µM
- Ratio IC50 [3]: 0.6

SMILES: COC(=O)N1C(=O)N(C(=O)OC)C(c2cccc([N+](=O)[O-])c2)C(C(=O)OC(C)C)=C1C (configuration not stated)
- IC50 [1]: 6.13 µM
- IC50 [2]: 5.88 µM
- Ratio IC50 [3]: 1.1

SMILES: CC1=C(C(=O)OC(C)C)[C@@H](c2cccc([N+](=O)[O-])c2)N(C(=O)OC(C)C)C(=O)N1
- inhibition (INH) [4]: Active
- inhibition [5]: Active
- IC50 [1]: 1.02 µM
- IC50 [2]: 0.51 µM
- inhibition (INH) [6]: Active
- inhibition [7]: Active
- Ratio IC50 [3]: 2.1

SMILES: COC(=O)SC1=NC(C)=C(C(=O)OC(C)C)C(c2cccc([N+](=O)[O-])c2)N1C(=O)OC (configuration not stated)
- IC50 [1]: 1.02 µM
- IC50 [2]: 1.11 µM
- Ratio IC50 [3]: 0.9

SMILES: COC(=O)C1=C(C)NC(=O)NC1c1cccc([N+](=O)[O-])c1 (configuration not stated)
- IC50 [1]: 11.7 µM
- IC50 [2]: 18.9 µM
- Ratio IC50 [3]: 0.6

SMILES: COC(=O)N1C(=S)NC(C)=C(C(=O)OC(C)C)C1c1cccc([N+](=O)[O-])c1 (racemic)
- IC50 [1]: 0.35 µM
- IC50 [2]: 0.55 µM
- Ratio IC50 [3]: 0.6

SMILES: COC(=O)C1=C(C(C)C)NC(=O)NC1c1cccc([N+](=O)[O-])c1 (configuration not stated)
- IC50 [1]: > 100 µM
- IC50 [2]: > 100 µM

SMILES: CCOC(=O)N1C(=O)N(C(=O)OCC)C(c2cccc([N+](=O)[O-])c2)C(C(=O)OC)=C1C(C)C (configuration not stated)
- Ratio IC50 [8]: 1
- IC50 [1]: 13.9 µM
- IC50 [2]: 13.9 µM

SMILES: CCOC(=O)C1=C(N)OC(C)=C(C(=O)OC)C1c1cccc([N+](=O)[O-])c1 (configuration not stated)
- IC50 [1]: 0.58 µM
- IC50 [2]: 2.72 µM
- Ratio IC50 [3]: 0.2

SMILES: COC(=O)N1C(=S)NC(C)=C(C(=O)OC(C)C)[C@@H]1c1cccc([N+](=O)[O-])c1
- IC50 [1]: 9.87 µM
- IC50 [2]: 12.8 µM
- Ratio IC50 [3]: 0.8

SMILES: CC1=C(C(=O)OC(C)C)C(c2cccc([N+](=O)[O-])c2)N(C(=O)C(C)C)C(=O)N1 (configuration not stated)
- IC50 [1]: 0.5 µM
- IC50 [2]: 0.99 µM
- Ratio IC50 [3]: 0.5

SMILES: CNC1=NC(C)=C(C(=O)OC(C)C)C(c2cccc([N+](=O)[O-])c2)N1C(=O)OC (configuration not stated)
- IC50 [1]: 2.45 µM
- IC50 [2]: 3.25 µM
- Ratio IC50 [3]: 0.8

SMILES: CC1=C(C(=O)OC(C)C)[C@H](c2cccc([N+](=O)[O-])c2)N(C(=O)OC(C)C)C(=O)N1
- IC50 [1]: 3.07 µM
- IC50 [2]: 1.96 µM
- Ratio IC50 [3]: 1.6

SMILES: COC(=O)N1C(=O)NC(C)=C(C(=O)OC(C)C)[C@H]1c1cccc([N+](=O)[O-])c1
- IC50 [1]: 2.36 µM
- IC50 [2]: 1.91 µM
- Ratio IC50 [3]: 1.2

SMILES: COC(=O)C1=C(C)NC(C)=C(C(=O)OC(C)C)C1c1cccc2nonc12 (configuration not stated) [ISRADIPINE]
- Selectivity ratio [9]: 0.69
- IC50 [1]: 0.107 µM
- IC50 [2]: 0.221 µM
- Ratio IC50 [3]: 0.5

SMILES: CC1=C(C(=O)OC(C)C)C(c2cccc([N+](=O)[O-])c2)NC(=S)N1 (configuration not stated)
- IC50 [1]: 10.7 µM
- IC50 [2]: 15.8 µM
- Ratio IC50 [3]: 0.7

SMILES: COC(=O)N1C(SC)=NC(C)=C(C(=O)OC(C)C)C1c1cccc([N+](=O)[O-])c1 (configuration not stated)
- IC50 [1]: 5.54 µM
- IC50 [2]: 10.7 µM
- Ratio IC50 [3]: 0.4

SMILES: COC(=O)C1=C(C)NC(=S)N(C(=O)OC(C)C)C1c1cccc([N+](=O)[O-])c1 (configuration not stated)
- IC50 [1]: 0.17 µM
- IC50 [2]: 0.88 µM
- Ratio IC50 [3]: 0.2

SMILES: COC(=O)C1=C(C(C)C)NC(=O)N(C(=O)C(C)C)C1c1cccc([N+](=O)[O-])c1 (configuration not stated)
- IC50 [1]: 56.6 µM
- IC50 [2]: > 100 µM

SMILES: COC(=O)N1C(=O)NC(C)=C(C(=O)OC(C)C)C1c1cccc([N+](=O)[O-])c1 (racemic)
- IC50 [1]: 2.48 µM
- IC50 [2]: 2.96 µM
- Ratio IC50 [3]: 0.9

SMILES: COC(=O)C1=C(C)OC(NC(C)=O)=C(C(=O)OC(C)C)C1c1cccc([N+](=O)[O-])c1 (configuration not stated)
- IC50 [1]: 6.11 µM
- IC50 [2]: 13.6 µM
- Ratio IC50 [3]: 0.5

SMILES: CC1=C(C(=O)OC(C)C)C(c2cccc([N+](=O)[O-])c2)C(C(=O)OC(C)C)=C(N)O1 (configuration not stated)
- IC50 [1]: 0.86 µM
- IC50 [2]: 1.39 µM
- Ratio IC50 [3]: 0.6

SMILES: CC1=C(C(=O)OC(C)C)C(c2cccc([N+](=O)[O-])c2)N(C(=O)OC(C)C)C(=O)N1 (racemic)
- IC50 [1]: 0.64 µM
- IC50 [2]: 0.66 µM
- Ratio IC50 [3]: 1
